≈ marks a conversion by molar mass, not a printed value.
How the values were obtained:
[1] = Oral bioavailability in Sprague-Dawley rat at 5 mg/kg administered as single dose by LC-MS/MS analysis; format: ADME, organism-based; conditions: in vivo
Outline: (§1)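 Sprague–Dawley rats (n = 3/group) given compound as a solution in 20% HP-β-CD, 1 mg/kg i.v. and 5 mg/kg p.o.; plasma pharmacokinetics derived from these arms.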

[2] = Clearance in Sprague-Dawley rat at 1 mg/kg, iv administered as single dose by LC-MS/MS analysis; format: ADME, organism-based; conditions: in vivo
Outline: (§2)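 Single 1 mg/kg i.v. dose as a solution to Sprague–Dawley rats (n = 3/group); vehicle 20% HP-β-CD in one study series, 1:1 PEG400/H2O in the other; plasma PK parameters derived.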

[3] = Apparent permeability across basolateral to apical side in MDCK-MDR1 cells at 5 uM measured after 60 mins by LC-MS/MS analysis; format: ADME, cell-based, Canis lupus familiaris; conditions: dog
Outline: (§3)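 Bidirectional apparent permeability measured in Madin–Darby canine kidney cells transfected with the MDR1 (P-gp) gene; Papp reported in ×10–6 cm/s.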

[4] = Apparent permeability across apical to basolateral side in MDCK-MDR1 cells at 5 uM measured after 60 mins by LC-MS/MS analysis; format: ADME, cell-based, Canis lupus familiaris; conditions: dog; outline: as §3
[5] = Thermodynamic solubility of the compound in simulated gastric fluid at pH 1.6 incubated under stirred condition for 3 days; format: physicochemical; conditions: read-out: Therm_solubility
Outline: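 Thermodynamic solubility (μM) determined in simulated gastric fluid at pH 1.6 and in fasted state simulated intestinal fluid at pH 6.5.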

[6] = Protein binding in human plasma assessed as unbound fraction at 1 uM measured after 6 hrs by equilibrium dialysis method; format: ADME, cell-free
Outline: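 Human or rat plasma protein binding at 1 μM compound, expressed as fraction unbound (fub).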

[7] = Volume of distribution at steady state in Sprague-Dawley rat at 1 mg/kg, iv or 5 mg/kg, po administered as single dose by LC-MS/MS analysis; format: ADME, organism-based; conditions: in vivo, read-out: Vdss; outline: as §2
[8] = Half life in Sprague-Dawley rat at 1 mg/kg, iv administered as single dose by LC-MS/MS analysis; format: ADME, organism-based; conditions: in vivo; outline: as §2
[9] = Cmax in Sprague-Dawley rat at 5 mg/kg, po administered as single dose by LC-MS/MS analysis; format: ADME, organism-based; set-up: dose 5 mg/kg, route oral; conditions: in vivo; outline: as §1
[10] = system: Rattus norvegicus; test: Ex vivo receptor occupancy at GluA/TARPgamma8 in po dosed Sprague-Dawley rat assessed as brain concentration causing 50% reduction in [3H]JNJ-56022486 receptor labeling in hippocampus at Tmax by autoradiography; format: functional, organism-based
Outline: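 Oral dose–response in Sprague–Dawley rats, n = 3/dose (8 doses in one study; vehicle 0.5% HPMC or 20% HP-β-CD); hippocampal occupancy measured at Tmax by ex vivo autoradiography using [3H]-12; EC50 expressed against plasma (ng/mL) or brain (ng/g) exposure, ED50 against dose.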

[11] = system: Rattus norvegicus; test: Toxicity in po dosed Sprague-Dawley rat assessed as effect on central nervous system functions measured after 14 days; format: organism-based; conditions: in vivo, 336 h
Outline: (§4)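 Repeat-dose toleration study in rats over 14 days at 20 and 60 mg/kg/day; CNS observations recorded and liver assessed by histological analysis.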

[12] = system: Rattus norvegicus; test: Hepatotoxicity in Sprague-Dawley rat assessed as necrosis at 20 to 60 mg/kg, po measured after 14 days by histological analysis; format: toxicity, organism-based; conditions: in vivo, 336 h; outline: as §4
[13] = system: Rattus norvegicus; test: Ex vivo receptor occupancy at GluA/TARPgamma8 in po dosed Sprague-Dawley rat assessed as reduction in [3H]JNJ-56022486 receptor labeling in hippocampus measured within 10 mins by autoradiography; format: functional
[14] = Ratio of unbound brain to plasma concentration in Sprague-Dawley rat at 1 mg/kg, iv or 5 mg/kg, po administered as single dose by LC-MS/MS analysis; format: ADME, organism-based; conditions: brain and plasma, read-out: K(p,uu,brain)
[15] = Thermodynamic solubility of the compound in fasted state simulated intestinal fluid at pH 6.5 incubated under stirred condition for 3 days; conditions: read-out: Therm_solubility
[16] = system: Rattus norvegicus; test: Ex vivo receptor occupancy at GluA/TARPgamma8 Sprague-Dawley rat assessed as plasma concentration causing 50% reduction in [3H]JNJ-56022486 receptor labeling in hippocampus po measured after 10 mins by autoradiography

Q: For `O=c1[nH]c2ccc(-c3c(Cl)cccc3OC(F)(F)F)cc2[nH]1`, which bioavailability [1] is on record?
A: 133%

Q: And the clearance [2]?
A: 6.9 mL/min/kg

Q: What about the Papp B→A at 1 h, 5 µM [3] of the same molecule?
A: 24 ×10⁻⁶ cm/s

Q: What about the Papp A→B at 1 h, 5 µM [4] of the same molecule?
A: 22 ×10⁻⁶ cm/s

Q: What about the solubility thermodynamic at 72 h [5] of the same molecule?
A: < 4 µM

Q: And the fraction unbound at 6 h, 1 µM [6]?
A: 0.3

Q: What about the Vd [7] of the same molecule?
A: 3.3 L/kg

Q: What about the half-life [8] of the same molecule?
A: 5.8 h

Q: What about the Cmax [9] of the same molecule?
A: 1030 ng/mL

Q: And the EC50 [10]?
A: 545 ng/g

Q: And the Activity [11]?
A: Non-Toxic

Q: What about the Activity [12] of the same molecule?
A: Toxic

Q: And the ED50 [13]?
A: 0.5 mg/kg

Q: What about the Kp uu [14] of the same molecule?
A: 0.6

Q: What about the solubility thermodynamic at 72 h [15] of the same molecule?
A: 74 µM (≈ 24.3 µg/mL)

Q: What about the EC50 [16] of the same molecule?
A: 0.145 µg/mL (≈ 0.441 µM)
